Screening results as filed in PubChem BioAssay.
E-selectin induc = induces E-selectin expression in human endothelial cells | P16581 | activation, % at 7.58 µM | HUVEC E-selectin immunofluorescence imaging; normalized: neutral wells 0, TNF-alpha wells 100 | 260,000 tested, 0.37% active;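 active = mean E-selectin-positive cell signal at least 10% of the positive control, reached in at least 60% of replicates, without over 20% cell loss; inconclusive = no rule given, readout overlaps actives, possibly toxicity-flagged; inactive = the rest, including those meeting only one limit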
Target sequence (P16581 whole entry, looked up): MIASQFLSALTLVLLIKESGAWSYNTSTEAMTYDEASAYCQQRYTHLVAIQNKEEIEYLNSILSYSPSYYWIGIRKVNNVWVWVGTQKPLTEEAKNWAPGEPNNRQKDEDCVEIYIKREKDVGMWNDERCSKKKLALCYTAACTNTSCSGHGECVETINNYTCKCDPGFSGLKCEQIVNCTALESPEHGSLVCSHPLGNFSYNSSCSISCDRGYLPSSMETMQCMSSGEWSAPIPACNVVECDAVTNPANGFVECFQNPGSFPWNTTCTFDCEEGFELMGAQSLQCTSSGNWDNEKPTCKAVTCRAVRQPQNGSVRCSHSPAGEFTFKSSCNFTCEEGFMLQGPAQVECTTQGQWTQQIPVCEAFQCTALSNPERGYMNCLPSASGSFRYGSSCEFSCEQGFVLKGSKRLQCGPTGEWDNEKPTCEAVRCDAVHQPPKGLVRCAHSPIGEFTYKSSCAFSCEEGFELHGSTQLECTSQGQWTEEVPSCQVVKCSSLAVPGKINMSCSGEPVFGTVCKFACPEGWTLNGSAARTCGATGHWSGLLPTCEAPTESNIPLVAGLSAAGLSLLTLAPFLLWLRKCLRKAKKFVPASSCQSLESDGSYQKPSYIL
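Assay system: HUVEC, human umbilical vein endothelial cells / Amount: 3,000 HUVEC/well / Controls: TNF-alpha positive control, DMSO neutral control / Compound dosing: single concentration / Medium: EGM-2 over gelatin coat / Evaluation: percent E-selectin-positive cells / Signal: immunofluorescence imaging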
DENV2 CPE rescue = protects cells from dengue virus 2 cytopathic effect; 350,000 tested, 1.7% active; CPE inhibition, % at 9.99 µM; AID 651640; DENV2-infected cells, cytopathic effect rescue, plate reader; in the data active = CPE inhibition above about 20%, passing the limit was not always enough; inconclusive = no clear call, values can overlap the other calls; tested in BHK-21 cells;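 also: 0% = median of neutral control wells and 100% = median of positive control wells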
Cneo AK release = Cryptococcus neoformans lysis via adenylate kinase release; C. neoformans lysis, adenylate kinase release luminescence, 4 h; normalised: neutral wells 0, clomiphene wells 100; lysis activity, % at 15 µM; AID 651654; 360,000 tested, 0.2% active;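 active = mean lysis activity across replicates of at least 80%, whatever share of replicates individually reach that level; inactive = mean lysis activity below 80%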
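Assay system: log-phase C. neoformans yeast / Quantity: yeast cell density of 5 × 10^6 cells/mL / Medium: fresh YPD growth medium / Compound: single dose / Timing: static 4 h at 37 °C with compound, 1 h detection / Measured by: adenylate kinase release luminescence / Read-out: lysis from increased AK signal / Benchmarks: Clomiphene as positive lysis control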
rRNA inh HTS = inhibits bacterial ribosomal RNA function over humanized ribosomes. E. coli WT GFP vs humanized-ribosome RFP mutants, fluorescence, 24 h; active compounds read low; DMSO median 0, no signal -100. GFP signal change (wild-type ribosome), % (test concentration not listed). 350,000 tested, 1.6% active;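 active = significant combined selectivity score with lowered wild-type GFP, culture density cut under 30%, mutant RFP and density less affected; inactive = any of these conditions unmet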
miR122 inh = blocks miR-122 activity in Huh7 sensor cells; Huh7 miR-122 Renilla luciferase sensor, 48 h; neutral wells = 0, positive control = 100; activation (reporter increase), % at 12.5 µM; 340,000 tested, 0.3% active; AID 602342;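 active = mean replicate activation score at least 90 and every replicate individually at or above 90; inconclusive = only one of the two criteria met; inactive = neither criterion met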;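 also: higher luciferase means less miR-122 activity so hits act as miR-122 inhibitors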
The depositor's hits bear a star; ? = inconclusive; . = no result shown; [ ] = another dose, or the depositor's remark. An excerpt weighted towards active compounds, which were near 3.1% of everything screened.

SMILES	E-selectin induc	DENV2 CPE rescue	Cneo AK release	rRNA inh HTS	miR122 inh
Cc1ccc(S(=O)(=O)NC[C@H]2CC[C@H]3[C@H](CN3Cc3cc(-c4ccccc4)on3)O2)cc1	.	7	.	.	.
COc1ccc(S(=O)(=O)N(C)C[C@H]2Oc3ccc(NC(=O)C4CCCCC4)cc3CC(=O)N([C@H](C)CO)C[C@H]2C)cc1	5	22*	-12	-3	-11[16.7 µM]
Cc1noc(C)c1S(=O)(=O)Nc1ccc2c(c1)CC(=O)N([C@H](C)CO)C[C@@H](C)[C@@H](CN(C)S(=O)(=O)c1cccs1)O2	0	-4	-3	3	17[16.7 µM]
CC(=O)N1[C@H](CO)[C@H](c2ccccc2)C12CN(Cc1nccs1)C2	0	10	.	2	.
CCOC(=O)[C@]12CCC=C1N(Cc1ccccc1)C(=O)[C@H](CC(=O)NCCc1ccccc1OC)C2	0	-4	.	-16	.
COc1ccc(/C=N/NC(=S)NCCc2ccccc2)cc1	0	-6	11	-22*	22
CC1(C)CC(=O)C=C(c2ccc(COC(=O)Cc3ccccc3)cc2)C1=O	0	-5	1	-22*	-8
Cc1ccc(S(=O)(=O)N(C)C[C@@H]2Oc3cc(Br)ccc3S(=O)(=O)N([C@H](C)CO)C[C@@H]2C)cc1	0	?	-3	-2	-3[16.7 µM]
C(=N\N1CCN(c2ccccn2)CC1)/c1cccc2ccccc12	0	3	-2	-21*	-1
C[C@@H]1CN([C@@H](C)CO)C(=O)c2cc(NC(=O)Nc3ccc(F)cc3)ccc2O[C@@H](C)CCCCO[C@H]1CN(C)S(=O)(=O)c1ccccc1	0	124*	101*	6	22[16.7 µM]
O=S(=O)(c1ccccc1)N1C[C@H]2[C@@H](c3ccccc31)[C@H](CO)N2Cc1ccccc1	1	13	-3	-38	13[16.7 µM]
Cc1ccc(NC(=O)COc2ccc(Br)cc2CO)cc1	.	.	.	.	284*
CCOc1ccc(NC(=O)CN2C(=O)COc3ccc(S(=O)(=O)N4CCCCC4)cc32)cc1	.	4	0	-37	-8
CCCNC(=O)N1CC2(CCN(S(=O)(=O)CC)CC2)c2c([nH]c3cc(OC)ccc23)[C@H]1CO	0	-4	.	5	.
CCOC(=O)c1c(-c2ccc(OC)c(OC)c2)csc1NC(=O)C1CCCO1 (stereo not drawn)	1	.	.	-37*	.
C[C@H](CO)N1C[C@H](C)[C@H](CN(C)S(=O)(=O)c2ccccc2)Oc2ccc(NS(=O)(=O)c3cn(C)cn3)cc2CC1=O	0	-3	2	2	-8[16.7 µM]
Cc1cc(Cl)ccc1C(=O)C1CCCN(C(=O)c2cc(C(C)C)no2)C1 (stereo not drawn)	18	.	3	-37*	-4
COCCCNc1oc(-c2ccccc2F)nc1C#N	0	25*	0	-7	-2
COc1ccccc1NC(=O)N1CC(=O)N2[C@H](C1)[C@H](c1ccc(C#Cc3ccc(F)cc3)cc1)[C@@H]2CO	0	5	.	2	.
COc1ccc(-c2csc(NC(=O)C3CSC4(C)CCC(=O)N34)n2)cc1 (stereo not drawn)	0	0	-1	13	.
COc1ccc(CN2CC3(CCN(Cc4ccccn4)CC3)c3c(n(C)c4cc(OC)ccc34)[C@@H]2CO)cc1	0	0	.	-1	.
CC(C)NC(=O)N(C)C[C@H]1Oc2ccc(NC(=O)CCN3CCOCC3)cc2C(=O)N([C@H](C)CO)C[C@@H]1C	43*	-2	-4	4	2[16.7 µM]
CO[C@@H]1CN(C)C(=O)c2ccc(NC(=O)C3CCCCC3)cc2OC[C@@H](C)N(C)C[C@@H]1C	0	3	-2	1	1[16.7 µM]
CCCCn1nnnc1C1(C)CCC(=O)N1CCOc1ccccc1 (stereo not drawn)	0	66*	.	8	.
CO/N=C/C(C#N)=C/c1cc(C(=O)c2ccccc2)cn1C	.	46*	.	-12	.
SMILES	E-selectin induc	DENV2 CPE rescue	Cneo AK release	rRNA inh HTS	miR122 inh
O=C(c1ccccc1)N1CC(=O)N2[C@H](CO)[C@H](c3ccc(C#Cc4ccccc4)cc3)[C@H]2C1	0	1	.	-5	.
O=C(Nc1ccccc1)N[C@@H]1CC[C@@H](CCNC(=O)c2ccccc2F)O[C@@H]1CO	-1	-2	1	0	.
COc1ccc(NC(=O)N(C)C[C@@H]2Oc3ccc(NC(=O)Cn4cnnn4)cc3C(=O)N([C@@H](C)CO)C[C@H]2C)cc1	-5	6	1	-1	19[16.7 µM]
C[C@@H]1CN([C@H](C)CO)C(=O)c2cc(C3=CCCC3)cnc2O[C@@H]1CN(C)Cc1ccc(C(=O)O)cc1	0	15	-1	5	-11[16.7 µM]
COc1ccccc1-c1ccc(SCC(=O)NCCc2ccccc2)nn1	0	?	1	-32*	.
COc1cc(/C=C2\SC(=O)N(c3cccc(Cl)c3)C2=O)cc([N+](=O)[O-])c1O	.	-2	.	-33*	.
Cc1nc(C(F)(F)F)ccc1C(=O)N1CCC1(C)C(=O)NS(=O)(=O)c1ccc(C#N)cc1 (stereo not drawn)	0	31*	0	6	1
O=C(C[C@H]1C=C[C@H](NS(=O)(=O)c2ccccc2)[C@@H](CO)O1)N1CCc2ccccc2C1	1	-3	-1	1	.
CCC(=O)Nc1ccc2c(c1)C(=O)N(C)C[C@H](OC)[C@H](C)CN(Cc1cccnc1)[C@H](C)CO2	0	3	3	0	-1[16.7 µM]
C[C@@H]1CN([C@@H](C)CO)C(=O)c2cccc(NC(=O)Nc3ccc(C(F)(F)F)cc3)c2O[C@H]1CN(C)C(=O)NC1CCCCC1	2	1	-1	0	-11[16.7 µM]
O=C(O)[C@H]1[C@H](CO)[C@H]2Cn3c(ccc(/C=C/c4ccccc4)c3=O)[C@H]2N1C(=O)c1cnccn1	1	103*	32	1	.
O=C(NCC1CCCO1)C(c1ccc(F)cc1)N(CCCN1CCOCC1)C(=O)c1ccc(-c2ccccc2)[nH]1 (stereo not drawn)	-1	4	.	-11	.
CCCNC(=O)N(C)C[C@@H]1Oc2cc(C#CCC(C)C)ccc2S(=O)(=O)N([C@@H](C)CO)C[C@@H]1C	0	-2	-1	-5	8[16.7 µM]
COc1ccc(C(=O)NC(=S)NNC(=O)c2ccccc2O)cc1	0	-6	4	8	.
Cc1ccc(S(=O)(=O)N(C)C)cc1NC(=O)c1cc(S(=O)(=O)N2CCCCC2)ccc1N1CCOCC1	.	23*	5	-4	-1
OC[C@H]1[C@H]2c3ccccc3NC[C@H]2N1CC1CCCCC1	0	?	-1	3	-17[16.7 µM]
Clc1cncc(Cl)c1N/N=C/c1ccncc1	.	9	3	-5	4
C[C@@H]1CN([C@@H](C)CO)S(=O)(=O)c2ccc(C#C[C@@H](C)O)cc2O[C@H]1CN(C)Cc1ccc(-c2ccccc2)cc1	0	7	0	-3	-41[16.7 µM]
COc1ccc(C(=O)NCc2c(C)oc(C)c2C(=O)O)cc1	2	10	-1	10	-8
